# The source made the active and inactive calls. The rule behind the calls is not given here.
# Legend:
# [1] = Partition coefficient (logP); format: physicochemical; conditions: octanol/water
# Canis familiaris [2] = experiment: Antisecretory dose in mg/kg required for 50% inhibition in dogs by intravenous administration; format: functional, Canis lupus familiaris
# Summary of the method: (§1)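 Pentagastrin-stimulated Heidenhain pouch dogs were dosed iv, and acid output was titrated from 30-min collections. Percent inhibition compares the lowest post-dose output with the pre-dose mean. The dose giving 50% inhibition came from linear regression of log dose on percent inhibition in n dogs.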
# Canis familiaris [3] = experiment: Maximum percent inhibition of acid output in pentagastrin-stimulated Heidenhain pouch dog following 1 mg/kg i.v. administration.; format: functional; conditions: Canis lupus familiaris, route intravenous
# Summary of the method: (§2)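 Fasted unanesthetized Heidenhain pouch dogs, with acid output stimulated to near maximum by continuous pentagastrin infusion into a leg vein. Gastric juice was collected every 30 min, ten collections per dog. Acid was titrated to pH 7.4 with 0.1 N NaOH. Compound or vehicle was given iv 90 min after the infusion started. Percent inhibition compares the lowest post-dose acid output with the mean output just before dosing. Single experiments.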
# Canis familiaris [4] = experiment: Maximum percent inhibition of acid output in pentagastrin-stimulated Heidenhain pouch dog at dose (9 mg/kg) administered intravenously; format: functional; conditions: Canis lupus familiaris, iv; summary of the method: as §2
# [5] = biological target: Histamine H2 receptor (Cavia porcellus) (UniProt P47747); experiment: Dissociation constant of H2 receptor antagonist activity against guinea pig atrium; format: functional, tissue-based; conditions: Cardiac atrium
# Histamine H2 receptor (Cavia porcellus), sequence (P47747 whole entry): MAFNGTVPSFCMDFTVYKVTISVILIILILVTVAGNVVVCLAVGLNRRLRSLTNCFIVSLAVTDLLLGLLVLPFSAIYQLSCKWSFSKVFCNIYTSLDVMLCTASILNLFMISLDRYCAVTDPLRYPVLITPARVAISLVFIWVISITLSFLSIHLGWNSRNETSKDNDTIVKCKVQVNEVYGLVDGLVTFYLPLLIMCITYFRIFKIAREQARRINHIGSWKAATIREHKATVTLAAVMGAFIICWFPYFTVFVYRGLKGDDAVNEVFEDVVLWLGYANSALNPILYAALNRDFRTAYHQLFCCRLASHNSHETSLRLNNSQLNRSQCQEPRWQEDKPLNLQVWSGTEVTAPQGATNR
# Canis familiaris [6] = experiment: Maximum percent inhibition of acid output in pentagastrin-stimulated Heidenhain pouch dog following 10 mg/kg i.v. administration.; format: functional; conditions: Canis lupus familiaris, route intravenous; summary of the method: as §2
# Canis familiaris [7] = experiment: Maximum percent inhibition of acid output in pentagastrin-stimulated Heidenhain pouch dog at dose (8 mg/kg) administered intravenously; format: functional; conditions: Canis lupus familiaris, iv; summary of the method: as §2
# [8] = biological target: Histamine H2 receptor (Cavia porcellus) (UniProt P47747); experiment: Dissociation constant of H2 receptor antagonist activity against guinea pig atrium;NA means not active; format: functional, tissue-based; conditions: Cardiac atrium
# Summary of the method: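 Right atria from guinea pigs killed by a blow to the head, hung isometrically in oxygenated (95% O2/5% CO2) Krebs–Henseleit buffer at pH 7.4 and 32 ± 2 °C, and stabilized about 1 h. Histamine dose–response curves were run before and after antagonist at set final concentrations, with 3- or 30-min drug equilibration. DR is the ratio of half-maximal histamine concentrations. KB = B/(DR − 1). Schild slope is log(DR − 1) vs log B.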
# Canis familiaris [9] = experiment: Maximum percent inhibition of acid output in pentagastrin-stimulated Heidenhain pouch dog at dose (5 mg/kg) administered intravenously; format: functional; conditions: Canis lupus familiaris, iv; summary of the method: as §2
# Canis familiaris [10] = experiment: Maximum percent inhibition of acid output in pentagastrin-stimulated Heidenhain pouch dog at dose(mg/kg) administered intravenously; format: functional, Canis lupus familiaris; summary of the method: as §2
# Canis familiaris [11] = species: Canis familiaris; experiment: Effective dose for acid output in pentagastrin-stimulated Heidenhain pouch dog; format: functional, Canis lupus familiaris; summary of the method: as §1
# Canis familiaris [12] = experiment: Maximum percent inhibition of acid output in pentagastrin-stimulated Heidenhain pouch dog at dose (25 mg/kg) administered intravenously; format: functional; conditions: Canis lupus familiaris, iv; summary of the method: as §2
# Canis familiaris [13] = experiment: Maximum percent inhibition of acid output in pentagastrin-stimulated Heidenhain pouch dog at dose (23 mg/kg) administered intravenously; format: functional; conditions: Canis lupus familiaris, iv; summary of the method: as §2
# Canis familiaris [14] = experiment: Maximum percent inhibition of acid output in pentagastrin-stimulated Heidenhain pouch dog at dose (0.5 mg/kg) administered intravenously; format: functional; conditions: Canis lupus familiaris, iv; summary of the method: as §2
Structure (SMILES),logP [1],-Log I50 (Canis familiaris [2]),inhibition in vivo at 1 mg/kg (Canis familiaris [3]),KB [5],inhibition in vivo at 10 mg/kg (Canis familiaris [6]),further results
CCCCNc1cc(-c2n[nH]c(N)n2)ccn1,2.15,-0.5,29%,0.67 µM,–,inhibition in vivo at 9 mg/kg (Canis familiaris [4]): 69%
CCNc1cc(-c2n[nH]c(CO)n2)ccn1,–,–,20%,4.5 µM,53%,–
CC(C)(C)c1ccc(CNc2cc(-c3n[nH]c(N)n3)ccn2)cc1,–,–,–,0.14 µM,–,inhibition in vivo at 8 mg/kg (Canis familiaris [7]): 0%
Nc1n[nH]c(-c2ccnc(NCCO)c2)n1,0.24,-1.31,–,2 µM,34%,–
Cc1cc(-c2c[nH]c(C)n2)ccn1,–,–,–,4.6 µM,24%,–
CCCc1n[nH]c(-c2ccnc(NCC)c2)n1,–,–,–,11 µM,45%,–
Nc1n[nH]c(-c2ccnc(Nc3ccccc3)c2)n1,–,–,–,–,0%,–
COCCNc1cc(-c2n[nH]c(N)n2)ccn1,0.94,-0.88,11%,3.5 µM,50%,–
CCNc1cc(-c2n[nH]c(Cc3ccccc3)n2)ccn1,–,–,–,–,19%,KB [8]: inactive
CCCc1cc(-c2n[nH]c(N)n2)ccn1,–,–,–,4 µM,–,inhibition in vivo at 5 mg/kg (Canis familiaris [9]): 0%
CCCCCCNc1cc(-c2n[nH]c(N)n2)ccn1,3.3,-1.2,–,0.27 µM,40%,–
CCN(C)c1cc(-c2n[nH]c(N)n2)ccn1,–,–,42%,–,–,–
CCNc1cc(-c2c[nH]c(N)n2)ccn1,–,–,22%,3.3 µM,74%,–
CCCCCCCCCCNc1cc(-c2n[nH]c(N)n2)ccn1,4.07,-1.7,–,–,–,Inhibition (Canis familiaris [10]): 14%; Kb [5]: 4.78 µM
Cc1n[nH]c(-c2ccnc(CO)c2)n1,–,–,–,23 µM,7%,–
CNc1cc(-c2n[nH]c(N)n2)ccn1,0.694,0,50%,0.56 µM,–,–
Nc1n[nH]c(-c2ccnc(N3CCCC3)c2)n1,–,–,0%,–,–,–
Cc1n[nH]c(-c2ccnc(Cc3ccccc3)c2)n1,–,–,–,–,31%,–
CCCNc1cc(-c2n[nH]c(N)n2)ccn1,1.61,-0.379,33%,0.77 µM,–,inhibition in vivo at 5 mg/kg (Canis familiaris [9]): 64%
CCNc1cc(-c2n[nH]c(NC)n2)ccn1,–,–,35%,1.3 µM,72%,–
CN(C)c1cc(-c2n[nH]c(N)n2)ccn1,–,–,48%,3.2 µM,–,inhibition in vivo at 5 mg/kg (Canis familiaris [9]): 80%

Structure (SMILES),logP [1],-Log I50 (Canis familiaris [2]),inhibition in vivo at 1 mg/kg (Canis familiaris [3]),KB [5],inhibition in vivo at 10 mg/kg (Canis familiaris [6]),further results
CCNc1cc(-c2nc[nH]n2)ccn1,–,–,–,5 µM,29%,–
CCNc1cc(-c2n[nH]c(N)n2)ccn1,1.13,-0.028,–,0.23 µM,–,ED50 (Canis familiaris [11]): 0.87 mg/kg
Cc1cc(-c2n[nH]c(N)n2)ccn1,–,–,26%,13 µM,–,inhibition in vivo at 5 mg/kg (Canis familiaris [9]): 60%
CCc1cc(-c2n[nH]c(N)n2)ccn1,–,–,–,1.8 µM,–,inhibition in vivo at 5 mg/kg (Canis familiaris [9]): 55%
Nc1cc(-c2n[nH]c(N)n2)ccn1,0.11,-0.306,–,2.2 µM,–,ED50 (Canis familiaris [11]): 2.35 mg/kg
CCNc1cc(-c2n[nH]c(C)n2)ccn1,–,–,35%,0.55 µM,–,–
Cc1nc(-c2ccncc2)c[nH]1,–,–,–,–,–,inhibition in vivo at 25 mg/kg (Canis familiaris [12]): 56%
Nc1n[nH]c(-c2ccncc2)n1,–,–,–,42 µM,43%,inhibition in vivo at 23 mg/kg (Canis familiaris [13]): 73%
Nc1n[nH]c(-c2ccnc(NCCCc3ccccc3)c2)n1,3.05,–,–,–,30%,–
CN/C(=N\CCSCc1nc[nH]c1C)NC#N [CIMETIDINE],–,–,–,–,–,ED50 (Canis familiaris [11]): 1.02 mg/kg
CC(C)Nc1cc(-c2n[nH]c(N)n2)ccn1,–,–,–,3.6 µM,–,inhibition in vivo at 5 mg/kg (Canis familiaris [9]): 52%
Cc1ccc(CNc2cc(-c3n[nH]c(N)n3)ccn2)cc1,2.69,-1.03,–,0.13 µM,–,inhibition in vivo at 5 mg/kg (Canis familiaris [9]): 33%
Cc1ccc(CNc2cc(-c3n[nH]c(N)n3)ccn2)cc1C,3.08,-0.718,–,0.11 µM,–,inhibition in vivo at 5 mg/kg (Canis familiaris [9]): 49%
Nc1n[nH]c(-c2ccnc(NCCc3ccccc3)c2)n1,2.63,-1,–,1.9 µM,50%,–
C=CCNc1cc(-c2nc(N)n[nH]2)ccn1,1.26,-0.37,31%,0.48 µM,–,–
CCNc1cc(-c2n[nH]c(CC)n2)ccn1,–,–,–,1.3 µM,–,inhibition in vivo at 5 mg/kg (Canis familiaris [9]): 17%
Nc1n[nH]c(-c2ccnc(NCc3ccc(Cl)cc3)c2)n1,2.85,-0.428,21%,0.3 µM,–,–
CCNc1cc(-c2c[nH]c(C)n2)ccn1,–,–,–,1.4 µM,55%,–
CCNc1cc(-c2n[nH]c(NCC)n2)ccn1,–,–,38%,4.7 µM,–,inhibition in vivo at 0.5 mg/kg (Canis familiaris [14]): 21%
CCNc1cc(-c2c[nH]cn2)ccn1,–,–,–,0.59 µM,27%,–
Nc1n[nH]c(-c2ccnc(NCc3ccccc3)c2)n1,2.15,-0.568,21%,0.71 µM,72%,–

# From ChEMBL document CHEMBL1123101, “Pseudosymmetry and bioisosterism in biaryl pyridyl competitive histamine H2-receptor antagonists” (J Med Chem, 1985)
